Measured values published in ChEMBL document CHEMBL2384906, “Biological activity, design, synthesis and structure activity relationship of some novel derivatives of curcumin containing sulfonamides” (Eur J Med Chem, 2013).
In brackets after ≈: the same amount, converted by molar mass. Activity calls are given as the source filed them. The rule behind the calls is not given here.

Columns and labels:
[1] = test system: QG-56; assay: Cytotoxicity against human QG56 cells after 24 hrs by MTT assay; type: functional, cell-based
Summary of the method: (§1)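 The MTT assay seeded 5 × 10⁴ cells per well and grew them 24 h in RPMI 1640 with compound at 2.5–200 µM. Medium without cells was the blank and adriamycin the positive control. MTT was added for 4 h at 37 °C, formazan was solubilised, and absorbance was read at 570 nm. IC50 is the concentration that cuts viability 50% against untreated cells.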

[2] = test system: Trichoderma viride; assay: Antifungal activity against Trichoderma viride MTCC 1107 assessed as zone of inhibition at 20 uM after 48 hrs by disc diffusion method; type: functional
Summary of the method: (§2)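 Spores from 4-day potato dextrose agar cultures, suspended in sterile water at 1.5 × 10⁵ CFU/mL. 0.2 mL was spread on potato dextrose agar. 5 mm filter-paper discs soaked with test compound were laid on the lawn. Incubation was 48 h at 28 °C, then the inhibition zone was measured in mm. Fluconazole was the positive control and acetone the negative control.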

[3] = test system: Pseudomonas aeruginosa; assay: Antimicrobial activity against Pseudomonas aeruginosa ATCC 15499 after 24 hrs by broth micro serial dilution method; type: functional
Summary of the method: (§3)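 This was broth microdilution in autoclaved Mueller-Hinton broth. 150 µL of compound per well was serially diluted […], and 50 µL of test organism was added. Plates were incubated 24 h at 37 °C and optical density was read.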

[4] = test system: HeLa; assay: Cytotoxicity against human HeLa cells after 24 hrs by MTT assay; type: functional, cell-based; summary of the method: as §1
[5] = test system: Aspergillus niger; assay: Antifungal activity against Aspergillus niger MTCC 1108 assessed as zone of inhibition at 80 uM after 48 hrs by disc diffusion method; type: functional; summary of the method: as §2
[6] = test system: Salmonella typhi; assay: Antimicrobial activity against Salmonella typhi ATCC 23564 after 24 hrs by broth micro serial dilution method; type: functional
[7] = test system: Escherichia coli; assay: Antimicrobial activity against Escherichia coli ATCC 35218 after 24 hrs by broth micro serial dilution method; type: functional; summary of the method: as §3
[8] = test system: Aspergillus flavus; assay: Antifungal activity against Aspergillus flavus MTCC 1021 after 48 hrs; type: functional
[9] = test system: Curvularia lunata; assay: Antifungal activity against Curvularia lunata MTCC 581 after 48 hrs; type: functional; settings: MTCC 581, 48 h
[10] = test system: Pseudomonas aeruginosa; assay: Antimicrobial activity against Pseudomonas aeruginosa ATCC 15499 assessed as diameter of inhibition zone at 80 uM after 24 hrs by Kirby -Baur disc diffusion method; type: functional
Summary of the method: (§4)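 Kirby-Bauer disc diffusion was used. Acetone stocks (160 µM) were serially doubled down to 80, 40 and 20 µM. 4 µL of each went onto 5 mm sterile paper discs, which were dried 30 min at 50 °C. Inoculum was 1.5 × 10⁸ CFU/mL diluted to 3 × 10² CFU/mL, and 50 µL was spread on Mueller-Hinton agar. After 24 h at 37 °C the inhibition-zone diameter was measured. Ciprofloxacin served as positive control.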

[11] = test system: Curvularia lunata; assay: Antifungal activity against Curvularia lunata MTCC 581 assessed as zone of inhibition at 20 uM after 48 hrs by disc diffusion method; type: functional; summary of the method: as §2
[12] = test system: Mus musculus; assay: Antiinflammatory activity in mouse assessed as inhibition of carrageenan-induced increase in paw volume at 200 mg/kg administered 1 hr prior to carrageenan challenge measured after 3 hrs relative to control; type: functional
Summary of the method: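 Mice were fasted 2 h and placed in groups of five. Controls received saline i.p. Phenylbutazone was given at 100 mg/kg i.p., curcumin at 200 mg/kg i.p., and derivatives at 200 mg/kg. After 1 h, 0.1 mL of 1% carrageenan in saline was injected subplantar into the right hind paw. Paw volume was followed by plethysmometer for 3 h, and % inhibition was calculated as (Vc − Vt)/Vc × 100.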

[13] = test system: Bacillus cereus; assay: Antimicrobial activity against Bacillus cereus MTCC 7350 assessed as diameter of inhibition zone at 80 uM after 24 hrs by Kirby -Baur disc diffusion method; type: functional; summary of the method: as §4
[14] = test system: Staphylococcus aureus; assay: Antimicrobial activity against Staphylococcus aureus ATCC 11632 assessed as diameter of inhibition zone at 80 uM after 24 hrs by Kirby -Baur disc diffusion method; type: functional; summary of the method: as §4
[15] = test system: HCT-116; assay: Cytotoxicity against human HCT116 cells after 24 hrs by MTT assay; type: functional, cell-based; summary of the method: as §1
[16] = test system: Curvularia lunata; assay: Antifungal activity against Curvularia lunata MTCC 581 assessed as zone of inhibition at 40 uM after 48 hrs by disc diffusion method; type: functional; settings: for zone of inhibition at 40 µM: MTCC 581, 48 h, read-out: IZ; summary of the method: as §2
[17] = test system: Aspergillus niger; assay: Antifungal activity against Aspergillus niger MTCC 1108 after 48 hrs; type: functional
[18] = test system: Salmonella typhi; assay: Antimicrobial activity against Salmonella typhi ATCC 23564 assessed as diameter of inhibition zone at 80 uM after 24 hrs by Kirby -Baur disc diffusion method; type: functional; settings: for diameter of the inhibition zone (DIZ): Salmonella enterica subsp. enterica serovar Typhi
[19] = test system: HepG2; assay: Cytotoxicity against human HepG2 cells after 24 hrs by MTT assay; type: functional, cell-based; summary of the method: as §1
[20] = test system: Staphylococcus aureus; assay: Antimicrobial activity against Staphylococcus aureus ATCC 11632 after 24 hrs by broth micro serial dilution method; type: functional; summary of the method: as §3
[21] = test system: Trichoderma viride; assay: Antifungal activity against Trichoderma viride MTCC 1107 assessed as zone of inhibition at 40 uM after 48 hrs by disc diffusion method; type: functional; settings: for zone of inhibition at 40 µM: MTCC 1107, 48 h, read-out: IZ; summary of the method: as §2
[22] = test system: Trichoderma viride; assay: Antifungal activity against Trichoderma viride MTCC 1107 assessed as zone of inhibition at 80 uM after 48 hrs by disc diffusion method; type: functional; settings: MTCC 1107, 48 h, read-out: IZ; summary of the method: as §2
[23] = test system: Bacillus cereus; assay: Antimicrobial activity against Bacillus cereus MTCC 7350 after 24 hrs by broth micro serial dilution method; type: functional; summary of the method: as §3
[24] = test system: Aspergillus flavus; assay: Antifungal activity against Aspergillus flavus MTCC 1021 assessed as zone of inhibition at 80 uM after 48 hrs by disc diffusion method; type: functional; summary of the method: as §2
[25] = test system: Trichoderma viride; assay: Antifungal activity against Trichoderma viride MTCC 1107 after 48 hrs; type: functional; settings: MTCC 1107, 48 h
[26] = test system: Curvularia lunata; assay: Antifungal activity against Curvularia lunata MTCC 581 assessed as zone of inhibition at 80 uM after 48 hrs by disc diffusion method; type: functional; settings: MTCC 581, 48 h, read-out: IZ; summary of the method: as §2
[27] = test system: Escherichia coli; assay: Antimicrobial activity against Escherichia coli ATCC 35218 assessed as diameter of inhibition zone at 80 uM after 24 hrs by Kirby -Baur disc diffusion method; type: functional; summary of the method: as §4
[28] = test system: Salmonella typhi; assay: Antimicrobial activity against Salmonella typhi ATCC 23564 assessed as diameter of inhibition zone at 40 uM after 24 hrs by Kirby -Baur disc diffusion method; type: functional; settings: Salmonella enterica subsp. enterica serovar Typhi
[29] = test system: Salmonella typhi; assay: Antimicrobial activity against Salmonella typhi ATCC 23564 assessed as diameter of inhibition zone at 20 uM after 24 hrs by Kirby -Baur disc diffusion method; type: functional; settings: Salmonella enterica subsp. enterica serovar Typhi
[30] = Salmonella enterica subsp. enterica serovar Typhi
[31] = Salmonella enterica, ATCC 23564, 24 h

SMILES	IC50 [1]	inhibition zone (IZ) [2]	MIC [3]	IC50 [4]	inhibition zone (IZ) [5]	MIC [6, 30]	MIC [7]	MIC [9] [µM]	diameter of the inhibition zone (DIZ) [10]	diameter of the inhibition zone (DIZ) [13]	diameter of the inhibition zone (DIZ) [14]	MIC [17]	diameter of the inhibition zone (DIZ) [18]	MIC [20]	zone of inhibition at 80 µM [22] [mm]	MIC [23]	inhibition zone (IZ) [24]	MIC [25] [µM]	zone of inhibition at 80 µM [26] [mm]	diameter of the inhibition zone (DIZ) [27]	other results
COc1cc(/C=C/c2nn(-c3ccccc3)c(/C=C/c3ccc(O)c(OC)c3)c2/N=N/c2ccc(S(N)(=O)=O)cc2)ccc1O	> 100 µM	inactive	inactive	> 100 µM	inactive	inactive	inactive	> 80	inactive	inactive	inactive	inactive	inactive	inactive	11	inactive	inactive	80 (≈ 49.9 µg/mL)	11	inactive	MIC [8]: inactive; inhibition zone (IZ) [11]: inactive; inhibition in vivo at 200 mg/kg [12]: 22.5%; IC50 [15]: Not Active; zone of inhibition at 40 µM [16]: 10 mm; IC50 [19]: Not Active; zone of inhibition at 40 µM [21]: 10 mm
Nc1ccc(S(=O)(=O)Nc2ccccn2)cc1 [SULFAPYRIDINE]	–	–	inactive	–	–	inactive	–	–	inactive	inactive	inactive	–	inactive	inactive	–	inactive	–	–	–	inactive	MIC ([7]; ATCC 35218, 24 h): > 160 µM
COc1cc(/C=C/c2noc(/C=C/c3ccc(O)c(OC)c3)c2/N=N/c2ccc(S(N)(=O)=O)cc2)ccc1O	Not Active	inactive	inactive	Not Active	inactive	–	inactive	> 80	inactive	inactive	inactive	inactive	–	inactive	11	inactive	inactive	> 80	9	inactive	diameter of the inhibition zone (DIZ) [28]: inactive; MIC [6, 31]: > 80 µM; MIC [8]: inactive; diameter of the inhibition zone (DIZ) [29]: inactive; inhibition zone (IZ) [11]: inactive; inhibition in vivo at 200 mg/kg [12]: 24.1%; IC50 [15]: Not Active; inhibition zone (IZ) [16]: inactive; zone of inhibition at 80 µM ([18]; Salmonella enterica, ATCC 23564, 24 h, read-out: DIZ): 11 mm; IC50 [19]: Not Active; inhibition zone (IZ) [21]: inactive
Cc1cc(NS(=O)(=O)c2ccc(N)cc2)no1 [SULFAMETHOXAZOLE]	–	–	inactive	–	–	–	–	–	inactive	inactive	inactive	–	inactive	–	–	inactive	–	–	–	inactive	MIC [6, 31]: > 160 µM; MIC ([7]; ATCC 35218, 24 h): > 160 µM; MIC ([20]; ATCC 11632, 24 h): > 160 µM
OC(Cn1cncn1)(Cn1cncn1)c1ccc(F)cc1F [FLUCONAZOLE]	–	–	–	–	inactive	–	–	20 (≈ 6.13 µg/mL)	–	–	–	inactive	–	–	29	–	inactive	20 (≈ 6.13 µg/mL)	28	–	zone of inhibition at 20 µM ([2]; MTCC 1107, 48 h, read-out: IZ): 21 mm; MIC ([8]; MTCC 1021, 48 h): > 80 µM; zone of inhibition at 20 µM ([11]; MTCC 581, 48 h, read-out: IZ): 24 mm; zone of inhibition at 40 µM [16]: 27 mm; zone of inhibition at 40 µM [21]: 24 mm
